From ChEMBL document CHEMBL4270649 (Eur J Med Chem, 2018)
Active and inactive are the calls of the source. The rule behind the calls is not given here.

Assays:
[1] = Cytotoxicity against human HeLa cells assessed as cell viability at 3 uM after 3 days by XTT assay relative to control; assay type: cell-based; details: read-out: Activity
[2] = target: T1, Dual specificity tyrosine-phosphorylation-regulated kinase 1B (Homo sapiens, UniProt Q9Y463); details: 0.25 h, read-out: INH
[3] = Cytotoxicity against human HeLa cells assessed as cell viability at 1 uM after 3 days by XTT assay relative to control; assay type: cell-based; details: read-out: Activity
[4] = Cytotoxicity against human HeLa cells assessed as cell viability at 10 uM after 3 days by XTT assay relative to control; assay type: cell-based; details: read-out: Activity
[5] = target: T1, Dual specificity tyrosine-phosphorylation-regulated kinase 1B; assay: Inhibition of full length recombinant human GST-tagged DYRK1B expressed in baculovirus expression system using KKISGRLSPIMTEQ-NH2 as substrate after 15 mins in presence of 15 uM [gamma32P]ATP by phosphor imaging analysis
[6] = Half life in human liver S9 fraction at 0.3 uM in presence of NADP+/UDPGA by LC-MS/MS analysis; assay type: ADME, subcellular
Outline: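 Compound was incubated with human S9 fraction and samples were taken at defined time points. Remaining parent was quantified by LC-MS/MS: ESI triple quadrupole, RP C18 column, water/acetonitrile with 0.1% TFA, 5–100% B over 7 min at 400 µL/min. Half-life was calculated from the remaining-parent data.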

[7] = target: T2, Serine/threonine-protein kinase 17A (Homo sapiens) (UniProt Q9UEE5); assay: Inhibition of full length human GST-tagged STK17A expressed in baculovirus expression system at 1.25 uM in presence of 100 uM ATP relative to control
T2 sequence (whole entry): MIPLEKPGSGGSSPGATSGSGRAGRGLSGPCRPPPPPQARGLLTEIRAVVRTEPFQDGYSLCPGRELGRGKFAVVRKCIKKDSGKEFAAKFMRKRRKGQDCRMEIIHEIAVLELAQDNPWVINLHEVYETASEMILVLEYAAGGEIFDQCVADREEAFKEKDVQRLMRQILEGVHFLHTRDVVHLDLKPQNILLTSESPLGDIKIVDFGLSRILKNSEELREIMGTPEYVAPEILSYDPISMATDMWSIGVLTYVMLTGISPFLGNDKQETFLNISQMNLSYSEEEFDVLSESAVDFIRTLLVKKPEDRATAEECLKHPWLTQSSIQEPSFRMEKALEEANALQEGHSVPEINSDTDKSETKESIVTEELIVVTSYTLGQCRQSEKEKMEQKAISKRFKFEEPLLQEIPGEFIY

[8] = target: Dual specificity protein kinase CLK1 (Homo sapiens, UniProt P49759); assay: Inhibition of recombinant human GST-tagged CLK1 (129 to 484 residues) expressed in Escherichia coli using GRSRSRSRSRSRSRSR as substrate after 15 mins in presence of 15 uM [gamma32P]ATP by phosphor imaging analysis
Sequence of Dual specificity protein kinase CLK1 (P49759 whole entry, the tested form may be a part): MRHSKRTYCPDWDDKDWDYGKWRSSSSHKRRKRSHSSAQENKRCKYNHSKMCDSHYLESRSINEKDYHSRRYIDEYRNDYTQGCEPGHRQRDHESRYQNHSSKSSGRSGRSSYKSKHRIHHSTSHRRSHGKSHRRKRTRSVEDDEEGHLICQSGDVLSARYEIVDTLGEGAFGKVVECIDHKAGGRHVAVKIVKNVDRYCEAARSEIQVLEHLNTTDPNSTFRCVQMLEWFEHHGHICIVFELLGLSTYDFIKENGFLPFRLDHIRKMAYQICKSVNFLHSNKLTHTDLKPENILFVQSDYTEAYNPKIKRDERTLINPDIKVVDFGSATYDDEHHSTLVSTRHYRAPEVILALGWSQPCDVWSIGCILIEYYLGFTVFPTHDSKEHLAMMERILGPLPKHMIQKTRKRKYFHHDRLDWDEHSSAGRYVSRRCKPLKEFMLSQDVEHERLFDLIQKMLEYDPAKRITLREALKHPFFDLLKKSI

[9] = target: T3, Dual specificity tyrosine-phosphorylation-regulated kinase 1A (Homo sapiens, UniProt Q13627); assay: Inhibition of DYRK1A in human HeLa cells harboring GFP-SF3b1-NT assessed as reduction in SF3b1 phosphorylation at T343 residue after 18 hrs by Western blot analysis; assay type: cell-based
[10] = target: T3, Dual specificity tyrosine-phosphorylation-regulated kinase 1A; assay: Inhibition of recombinant human N-terminal His6-tagged DYRK1A expressed in Escherichia coli BL21(DE3) using KKISGRLSPIMTEQ-NH2 as substrate after 15 mins in presence of 15 uM [gamma32P]ATP by phosphor imaging analysis
[11] = target: Dual specificity protein kinase CLK2 (Homo sapiens) (UniProt P49760); assay: Inhibition of human GST-tagged CLK2 expressed in baculovirus expression system at 1.25 uM in presence of 100 uM ATP relative to control
[12] = target: T4, Serine/threonine-protein kinase haspin (Homo sapiens, UniProt Q8TF76); assay: Inhibition of human GST-tagged haspin expressed in baculovirus expression system in presence of 100 uM ATP
T4 sequence (Q8TF76 whole entry): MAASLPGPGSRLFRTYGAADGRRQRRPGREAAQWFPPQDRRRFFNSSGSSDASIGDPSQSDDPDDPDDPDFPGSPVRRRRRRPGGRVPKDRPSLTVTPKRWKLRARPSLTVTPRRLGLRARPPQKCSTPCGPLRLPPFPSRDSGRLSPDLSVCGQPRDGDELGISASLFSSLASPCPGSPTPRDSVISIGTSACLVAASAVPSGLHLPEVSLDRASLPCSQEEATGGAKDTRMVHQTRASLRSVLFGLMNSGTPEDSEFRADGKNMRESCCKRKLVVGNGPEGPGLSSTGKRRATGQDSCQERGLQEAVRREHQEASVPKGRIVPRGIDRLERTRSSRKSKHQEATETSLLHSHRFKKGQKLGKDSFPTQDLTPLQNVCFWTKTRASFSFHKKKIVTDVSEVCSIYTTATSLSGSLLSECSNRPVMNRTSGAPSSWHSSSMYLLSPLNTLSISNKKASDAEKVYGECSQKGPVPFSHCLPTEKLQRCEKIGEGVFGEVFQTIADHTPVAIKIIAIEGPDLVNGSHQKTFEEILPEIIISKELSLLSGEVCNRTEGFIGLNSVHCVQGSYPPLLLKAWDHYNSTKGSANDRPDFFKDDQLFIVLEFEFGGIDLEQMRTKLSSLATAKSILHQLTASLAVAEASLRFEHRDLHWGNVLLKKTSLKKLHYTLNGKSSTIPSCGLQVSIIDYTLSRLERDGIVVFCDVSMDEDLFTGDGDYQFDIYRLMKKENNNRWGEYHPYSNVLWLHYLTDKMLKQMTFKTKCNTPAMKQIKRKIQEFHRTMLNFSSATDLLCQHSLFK

[13] = target: SRSF protein kinase 1 (Homo sapiens) (UniProt Q96SB4); assay: Inhibition of full length human His-tagged SRPK1 expressed in baculovirus expression system at 1.25 uM in presence of 100 uM ATP relative to control
Sequence of SRSF protein kinase 1 (Homo sapiens) (Q96SB4 whole entry): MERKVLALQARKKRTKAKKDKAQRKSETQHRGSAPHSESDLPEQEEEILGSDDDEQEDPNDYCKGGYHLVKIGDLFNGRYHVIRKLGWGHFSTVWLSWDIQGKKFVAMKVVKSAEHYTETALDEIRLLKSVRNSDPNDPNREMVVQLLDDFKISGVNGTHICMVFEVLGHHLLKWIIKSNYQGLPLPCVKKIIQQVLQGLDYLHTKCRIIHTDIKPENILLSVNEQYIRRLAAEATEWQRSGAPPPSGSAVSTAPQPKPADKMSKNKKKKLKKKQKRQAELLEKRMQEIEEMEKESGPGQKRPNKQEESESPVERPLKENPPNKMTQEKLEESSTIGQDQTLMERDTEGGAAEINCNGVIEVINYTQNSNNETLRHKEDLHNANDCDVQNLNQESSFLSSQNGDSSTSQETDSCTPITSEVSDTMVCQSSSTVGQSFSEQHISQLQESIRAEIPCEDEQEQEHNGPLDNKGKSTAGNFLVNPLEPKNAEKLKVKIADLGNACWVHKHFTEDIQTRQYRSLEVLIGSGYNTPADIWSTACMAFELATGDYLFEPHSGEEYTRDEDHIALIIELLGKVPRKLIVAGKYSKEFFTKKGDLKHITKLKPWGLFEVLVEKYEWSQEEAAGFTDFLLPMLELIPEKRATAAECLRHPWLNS

[14] = target: T4, Serine/threonine-protein kinase haspin; assay: Inhibition of human GST-tagged haspin expressed in baculovirus expression system at 1.25 uM in presence of 100 uM ATP relative to control
[15] = target: Cyclin-dependent kinase 5/CDK5 activator 1 (Homo sapiens) (UniProt Q00535+Q15078); assay: Inhibition of full length human GST/His-tagged CDK5/p25 expressed in baculovirus expression system at 1.25 uM in presence of 100 uM ATP by Z'-Lyte assay relative to control
[16] = target: Serine/threonine-protein kinase pim-1 (Homo sapiens) (UniProt P11309); assay: Inhibition of full length human His-tagged PIM1 expressed in baculovirus expression system at 1.25 uM in presence of 100 uM ATP relative to control
[17] = target: Myosin light chain kinase 2, skeletal/cardiac muscle (Homo sapiens) (UniProt Q9H1R3); assay: Inhibition of human full length GST-tagged MLCK2 expressed in baculovirus expression system at 1.25 uM in presence of 100 uM ATP relative to control
Sequence of Myosin light chain kinase 2, skeletal/cardiac muscle (Homo sapiens) (Q9H1R3 whole entry): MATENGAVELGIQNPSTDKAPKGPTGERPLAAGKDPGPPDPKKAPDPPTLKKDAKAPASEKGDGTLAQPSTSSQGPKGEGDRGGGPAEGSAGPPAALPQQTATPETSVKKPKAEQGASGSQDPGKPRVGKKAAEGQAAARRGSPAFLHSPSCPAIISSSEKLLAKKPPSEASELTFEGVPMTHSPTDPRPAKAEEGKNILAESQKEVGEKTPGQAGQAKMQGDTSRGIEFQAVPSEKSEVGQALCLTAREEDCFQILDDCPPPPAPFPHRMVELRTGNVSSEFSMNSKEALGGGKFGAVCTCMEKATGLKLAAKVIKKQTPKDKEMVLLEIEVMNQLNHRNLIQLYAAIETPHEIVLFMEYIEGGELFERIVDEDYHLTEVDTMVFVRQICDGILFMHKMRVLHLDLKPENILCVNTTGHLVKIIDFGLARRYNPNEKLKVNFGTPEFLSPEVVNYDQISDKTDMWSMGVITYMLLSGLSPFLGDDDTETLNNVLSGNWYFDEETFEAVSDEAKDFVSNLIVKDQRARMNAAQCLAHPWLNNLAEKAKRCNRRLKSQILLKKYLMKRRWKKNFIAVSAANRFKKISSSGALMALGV

[18] = target: BDNF/NT-3 growth factors receptor (Homo sapiens) (UniProt Q16620); assay: Inhibition of human His-tagged TRK-B expressed in baculovirus expression system at 1.25 uM in presence of 100 uM ATP relative to control
Sequence of BDNF/NT-3 growth factors receptor (Homo sapiens) (Q16620 32-822 limits assumed): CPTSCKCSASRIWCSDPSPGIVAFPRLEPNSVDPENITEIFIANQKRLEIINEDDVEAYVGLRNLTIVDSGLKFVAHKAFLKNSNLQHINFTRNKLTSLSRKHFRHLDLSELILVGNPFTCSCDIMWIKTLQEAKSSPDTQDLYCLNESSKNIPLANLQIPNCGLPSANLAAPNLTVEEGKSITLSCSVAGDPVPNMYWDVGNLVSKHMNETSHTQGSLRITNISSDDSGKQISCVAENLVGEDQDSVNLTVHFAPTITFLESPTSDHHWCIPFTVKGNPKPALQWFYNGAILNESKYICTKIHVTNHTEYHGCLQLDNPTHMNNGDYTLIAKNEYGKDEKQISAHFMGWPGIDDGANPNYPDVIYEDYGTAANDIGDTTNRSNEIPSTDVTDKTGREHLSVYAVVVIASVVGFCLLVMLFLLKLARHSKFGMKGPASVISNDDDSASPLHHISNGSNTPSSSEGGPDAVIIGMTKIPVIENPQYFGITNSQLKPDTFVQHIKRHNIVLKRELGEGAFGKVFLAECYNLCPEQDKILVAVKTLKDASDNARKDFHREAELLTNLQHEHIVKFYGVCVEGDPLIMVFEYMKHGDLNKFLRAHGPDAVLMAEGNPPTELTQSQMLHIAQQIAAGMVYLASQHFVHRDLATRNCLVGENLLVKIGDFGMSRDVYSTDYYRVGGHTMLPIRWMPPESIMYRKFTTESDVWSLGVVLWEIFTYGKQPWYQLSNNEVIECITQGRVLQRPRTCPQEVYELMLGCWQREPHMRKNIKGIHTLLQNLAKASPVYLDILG

[19] = target: Homeodomain-interacting protein kinase 1 (Homo sapiens) (UniProt Q86Z02); assay: Inhibition of human GST-tagged HIPK1 expressed in baculovirus expression system at 1.25 uM in presence of 100 uM ATP relative to control
Sequence of Homeodomain-interacting protein kinase 1 (Homo sapiens) (Q86Z02 whole entry, looked up, canonical isoform): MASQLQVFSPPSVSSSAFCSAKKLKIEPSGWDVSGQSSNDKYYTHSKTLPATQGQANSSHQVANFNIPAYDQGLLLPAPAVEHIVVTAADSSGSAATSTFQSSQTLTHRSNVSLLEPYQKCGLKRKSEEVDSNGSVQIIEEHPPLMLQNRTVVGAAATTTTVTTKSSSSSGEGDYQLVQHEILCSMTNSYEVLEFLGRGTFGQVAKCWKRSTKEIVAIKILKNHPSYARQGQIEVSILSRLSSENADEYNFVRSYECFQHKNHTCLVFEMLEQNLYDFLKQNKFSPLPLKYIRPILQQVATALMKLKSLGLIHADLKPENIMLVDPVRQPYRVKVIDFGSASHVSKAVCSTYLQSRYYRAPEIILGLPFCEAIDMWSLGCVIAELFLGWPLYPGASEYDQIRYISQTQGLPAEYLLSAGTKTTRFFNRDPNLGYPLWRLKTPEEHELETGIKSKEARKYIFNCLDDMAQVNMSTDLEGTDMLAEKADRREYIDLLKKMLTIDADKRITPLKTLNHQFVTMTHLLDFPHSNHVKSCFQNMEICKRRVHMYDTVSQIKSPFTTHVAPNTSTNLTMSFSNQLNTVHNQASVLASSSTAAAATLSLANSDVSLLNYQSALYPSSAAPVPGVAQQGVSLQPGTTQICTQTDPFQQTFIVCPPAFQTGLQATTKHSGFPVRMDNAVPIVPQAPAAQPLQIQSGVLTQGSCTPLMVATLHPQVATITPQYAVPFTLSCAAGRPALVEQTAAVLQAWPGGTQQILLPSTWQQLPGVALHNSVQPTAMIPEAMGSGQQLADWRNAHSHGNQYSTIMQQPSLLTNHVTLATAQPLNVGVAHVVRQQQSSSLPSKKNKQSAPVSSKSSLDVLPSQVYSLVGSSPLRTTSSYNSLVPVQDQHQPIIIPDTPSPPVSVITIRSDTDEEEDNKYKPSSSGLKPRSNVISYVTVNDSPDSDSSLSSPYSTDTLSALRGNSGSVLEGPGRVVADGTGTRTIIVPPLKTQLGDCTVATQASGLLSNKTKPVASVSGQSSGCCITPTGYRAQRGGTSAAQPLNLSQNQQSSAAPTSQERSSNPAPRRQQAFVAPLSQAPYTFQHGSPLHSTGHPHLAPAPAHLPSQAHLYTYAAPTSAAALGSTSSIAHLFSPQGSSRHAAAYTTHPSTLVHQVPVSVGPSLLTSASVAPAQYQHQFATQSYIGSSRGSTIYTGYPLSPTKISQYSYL

[20] = target: Casein kinase I isoform delta (Homo sapiens) (UniProt P48730); assay: Inhibition of CK1delta (unknown origin) at 1.25 uM in presence of 100 uM ATP relative to control
Sequence of Casein kinase I isoform delta (Homo sapiens) (P48730 whole entry, looked up, canonical isoform): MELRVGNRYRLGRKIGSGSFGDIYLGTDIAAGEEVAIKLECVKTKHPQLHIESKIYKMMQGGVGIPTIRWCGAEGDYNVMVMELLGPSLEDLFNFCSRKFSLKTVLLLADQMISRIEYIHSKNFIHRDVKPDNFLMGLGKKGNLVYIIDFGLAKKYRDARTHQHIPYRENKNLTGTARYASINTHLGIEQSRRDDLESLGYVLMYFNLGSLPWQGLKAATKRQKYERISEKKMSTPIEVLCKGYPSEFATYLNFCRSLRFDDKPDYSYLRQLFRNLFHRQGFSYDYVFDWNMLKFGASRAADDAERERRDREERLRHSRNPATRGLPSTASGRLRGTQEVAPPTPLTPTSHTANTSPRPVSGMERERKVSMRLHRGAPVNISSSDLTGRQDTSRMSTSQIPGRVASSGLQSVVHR

[21] = target: T3, Dual specificity tyrosine-phosphorylation-regulated kinase 1A; assay: Inhibition of recombinant human N-terminal His6-tagged DYRK1A expressed in Escherichia coli BL21(DE3) at 1.25 uM using KKISGRLSPIMTEQ-NH2 as substrate after 15 mins in presence of 15 uM [gamma32P]ATP by phosphor imaging analysis relative to control

T1 sequence (Q9Y463 whole entry): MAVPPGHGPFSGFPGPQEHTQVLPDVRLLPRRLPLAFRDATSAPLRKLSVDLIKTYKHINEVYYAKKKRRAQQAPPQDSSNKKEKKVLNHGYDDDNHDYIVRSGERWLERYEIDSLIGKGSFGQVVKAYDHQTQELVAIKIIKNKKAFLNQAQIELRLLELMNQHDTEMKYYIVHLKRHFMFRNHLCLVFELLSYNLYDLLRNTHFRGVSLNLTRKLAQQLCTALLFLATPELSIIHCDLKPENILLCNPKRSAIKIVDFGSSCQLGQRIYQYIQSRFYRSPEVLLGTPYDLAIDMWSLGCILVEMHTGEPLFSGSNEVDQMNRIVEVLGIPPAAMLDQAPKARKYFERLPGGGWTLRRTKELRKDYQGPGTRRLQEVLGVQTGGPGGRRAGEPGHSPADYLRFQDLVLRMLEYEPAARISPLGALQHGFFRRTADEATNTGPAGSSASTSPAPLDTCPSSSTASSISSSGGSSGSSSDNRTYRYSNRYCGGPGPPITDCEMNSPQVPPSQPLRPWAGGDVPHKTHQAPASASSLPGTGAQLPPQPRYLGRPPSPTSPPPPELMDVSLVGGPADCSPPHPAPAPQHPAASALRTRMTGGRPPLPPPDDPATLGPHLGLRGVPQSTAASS

Compound	inhibition at 0.25 µM [2] [%]	IC50 [5] [nM]	also measured
O=C(Nc1cncc(-c2cc(-c3cn[nH]c3)cs2)c1)C1CC1	58.1	138	half-life at 0.3 µM [6]: 2.45 h
CS(=O)(=O)Nc1cncc(-c2cc(-c3cccnc3)cs2)c1	23.5		
CCN(C(=O)C1CC1)c1cncc(-c2cc(-c3cccnc3)cs2)c1	14.6		
O=C(CN1CCOCC1)Nc1cncc(-c2cc(-c3cccnc3)cs2)c1	13.9		
CCCn1cc(-c2csc(-c3cncc(NC(=O)C4CC4)c3)c2)cn1	65.7	98.8	
O=C(Nc1cncc(-c2cccs2)c1)C1CC1	0		
CC(C)n1cc(-c2csc(-c3cncc(NC(=O)C4CC4)c3)c2)cn1	0.7		
CN[C@@H]1C[C@H]2O[C@@](C)([C@@H]1OC)n1c3ccccc3c3c4c(c5c6ccccc6n2c5c31)C(=O)NC4 [STAUROSPORINE]			viability at 72 h, 1 µM [3]: 33%
CCC(=O)Nc1cncc(-c2cc(-c3cccnc3)cs2)c1	49.3		
O=C(Cc1nnn[nH]1)Nc1cncc(-c2cc(-c3cccnc3)cs2)c1	38.5		
CN(C(=O)C1CC1)c1cncc(-c2cc(-c3cccnc3)cs2)c1	0.9		
CCn1cc(-c2csc(-c3cncc(NC(=O)C4CC4)c3)c2)cn1	57		
Cn1cc(-c2csc(-c3cncc(NC(=O)C4CC4)c3)c2)cn1	78.6	67.1	

Continued, in another order:

inhibition at 0.25 µM [2] [%]	IC50 [5] [nM]	Compound	also measured
40.3		CC(=O)Nc1cncc(-c2cc(-c3cccnc3)cs2)c1	viability at 72 h, 3 µM [1]: 95%; viability at 72 h, 1 µM [3]: 98%; viability at 72 h, 10 µM [4]: 83%
51.8		O=C(CN1CCCCC1)Nc1cncc(-c2cc(-c3cccnc3)cs2)c1	
62.7	132	O=C(Nc1cncc(-c2cc(-c3cccnc3)cs2)c1)C1CCNC1 (stereo not given)	
81	219	O=C(Nc1cncc(-c2cc(-c3cccnc3)cs2)c1)C1CCC1	
40	72.9	O=C(Nc1cncc(-c2cc(-c3cccnc3)cs2)c1)C1CC1	viability at 72 h, 3 µM [1]: 102%; inhibition [7]: 51.3%; IC50 [8]: 270 nM; IC50 [9]: 43 nM; inhibition [9]: Dose-dependent effect; IC50 [10]: 3.2 nM; viability at 72 h, 1 µM [3]: 99%; inhibition [11]: 21%; viability at 72 h, 10 µM [4]: 98%; IC50 [12]: 76.3 nM; inhibition [13]: 2%; inhibition at 1.25 µM [14]: 72%; inhibition [15]: 1%; inhibition [16]: inactive; inhibition [17]: 12.1%; inhibition [18]: 8%; half-life at 0.3 µM [6]: 2.4 h; inhibition [19]: 1%; inhibition [20]: 4%; inhibition [21]: 89%
51		O=C(Nc1cncc(-c2cc(-c3cccnc3)cs2)c1)C1CCCCC1	
34.9		CC(C)(C)OC(=O)N1CCC(C(=O)Nc2cncc(-c3cc(-c4cccnc4)cs3)c2)C1 (stereo not given)	
